Assay results as given in ChEMBL document CHEMBL4257469, “Deciphering the role of hydrophobic and hydrophilic bile acids in angiogenesis using in vitro and in vivo model systems” (Medchemcomm, 2017).
Active and inactive are the calls of the source. No cut-off for these calls is given here.

Experiments:
[1] = organism: Danio rerio; experiment: Antiangiogenic activity in Tg(fli:eGFP) zebrafish embryo assessed as effect on phynotypic changes after 72 hrs post fertilization by fluorescence microscopic analysis; type: functional, organism-based
Method in brief: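 Tg(fli1:eGFP) zebrafish embryos were selected at 48 hpf, 20–25 per well, and exposed to bile acids at 6.25, 12.5 and 25 μM in embryo water from DMSO stocks. Vehicle was 0.1% DMSO. At 72 hpf the solutions were replaced with fresh embryo water. Embryos were anesthetized with tricaine and imaged by stereo and fluorescence microscopy for sub-intestinal vessel sprouting and branching. Two experiments, 50 embryos per group.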

[2] = system: HUVEC; experiment: Induction of angiogenesis in HUVEC assessed as increase in tube length at 12.5 uM after overnight incubation by inverted microscopic analysis; type: functional, cell-based; conditions: Homo sapiens
Method in brief: (§1)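 Wells coated with Matigel:plain EBM-2 (1:1). HUVECs added at 2 × 10⁵ cells/well with bile acid (12.5 or 25 μM) or vehicle and left overnight. Bright-field images at 10× from five fields per well; nodes and tube lengths counted. Triplicate, three independent experiments; one-way ANOVA with Dunnett's test.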

[3] = organism: Danio rerio; experiment: Pro-angiogenic activity in Tg(fli:eGFP) zebrafish embryo assessed as arcades formation at 12.5 uM after 72 hrs post fertilization by fluorescence microscopic analysis; type: functional, organism-based
Method in brief: (§2)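 Tg(fli1:eGFP) embryos selected at 48 hpf, 20–25 per well, raised at 28.5 °C. Bile acids (DMSO stock, diluted in embryo water) given at 6.25, 12.5 or 25 μM; 0.1% DMSO as vehicle control. Solutions replaced with fresh water at 72 hpf, embryos anaesthetised with tricaine and sub-intestinal vessels imaged by fluorescence. Scored as percentage of embryos; two experiments, 50 embryos/group.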

[4] = system: HUVEC; experiment: Induction of angiogenesis in HUVEC assessed as increase in number of nodes at 12.5 uM after overnight incubation by inverted microscopic analysis relative to control; type: functional, Homo sapiens; method in brief: as §1
[5] = system: HUVEC; experiment: Pro-angiogenic activity in HUVEC assessed as decrease in VE-cadherin expression at 12.5 uM after overnight incubation by FITC-conjugated phalloidin staining based confocal microscopic analysis; type: functional, cell-based; conditions: Homo sapiens
Method in brief: (§3)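 HUVECs grown to 70% confluency on coverslips and treated with bile acids overnight. Fixed in 4% paraformaldehyde for 5 min and blocked with 1% BSA/0.1% Triton X-100 for 2 h. Stained with anti-VE-cadherin (1:200, 4 °C overnight) plus Alexa-488 secondary, FITC-phalloidin (1:100) for F-actin, and DAPI. Confocal imaging; repeated twice.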

[6] = organism: Danio rerio; experiment: Pro-angiogenic activity in Tg(fli:eGFP) zebrafish embryo assessed as increase in branching of sub-intestinal veins at 12.5 uM after 72 hrs post fertilization by fluorescence microscopic analysis; type: functional, organism-based; method in brief: as §2
[7] = organism: Danio rerio; experiment: Toxicity in zebrafish embryo assessed as reduction in embryo survival up to 50 uM; type: organism-based; conditions: in vivo
[8] = system: HUVEC; experiment: Antiangiogenic activity in HUVEC assessed as inhibition of endothelial tube formation at 25 uM after overnight incubation by inverted microscopic analysis; type: functional, cell-based; conditions: Homo sapiens
Method in brief: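 HUVECs at passages 2–5 were seeded at 2 × 10^5 cells per well on a gelled basement membrane matrix, made as Matrigel mixed 1:1 with plain EBM-2. Bile acids were added at 12.5 and 25 μM, with DMSO as vehicle control, and cells were treated overnight. Bright-field images were taken at 10× from five fields per well. Nodes and tube lengths were quantified. Runs were in triplicate; statistics by one-way ANOVA (Dunnett).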

[9] = system: HUVEC; experiment: Cytotoxicity against HUVEC assessed as reduction in cell death up to 12.5 uM after 24 hrs by MTT assay; type: cell-based; conditions: human
Method in brief: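 HUVECs (passages 2–5, complete EBM-2) seeded at 5 × 10³ cells/well and left 24 h to adhere. Serum-starved 4 h, then exposed to bile acids (serial dilutions, 100 to 6.25 μM) in complete medium for 24 h. MTT added for 4 h at 37 °C, formazan dissolved in DMSO, absorbance read at 550 nm. Run in triplicate; three independent experiments.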

[10] = system: HUVEC; experiment: Pro-angiogenic activity in HUVEC assessed as stress fiber formation at 12.5 uM after overnight incubation by FITC-conjugated phalloidin staining based confocal microscopic analysis; type: functional, cell-based; conditions: Homo sapiens; method in brief: as §3
[11] = system: HUVEC; experiment: Increase in MMP9 level in HUVEC at 12.5 uM after 24 hrs by ELISA; type: functional, cell-based; conditions: Homo sapiens
Method in brief: (§4)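 HUVECs in 6-well plates treated with 12.5 μM bile acid or DMSO vehicle. Medium supernatant collected 12 and 24 h after treatment. MMP9 measured by ELISA with HRP read-out at 405 nm, concentration interpolated from an MMP9 standard curve. Experiments done in duplicate.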

[12] = system: HUVEC; experiment: Pro-angiogenic activity in HUVEC assessed as decrease in cell-to-cell contact at 12.5 uM after overnight incubation by FITC-conjugated phalloidin staining based confocal microscopic analysis; type: functional; conditions: Homo sapiens; method in brief: as §3
[13] = organism: Danio rerio; experiment: Pro-angiogenic activity in Tg(fli:eGFP) zebrafish embryo assessed as increase in sprouting and branching of sub-intestinal vessels (after 72 hrs post fertilization by fluorescence microscopic analysis; type: functional, organism-based; method in brief: as §2
[14] = system: HUVEC; experiment: Cytotoxicity against HUVEC assessed as reduction in cell viability at 6.25 to 100 uM after 24 hrs by MTT assay; type: cell-based; conditions: human
Method in brief: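 HUVECs at passages 2–5 were seeded at 5 × 10^3 cells per well in complete EBM-2 and allowed to adhere for 24 h. They were serum-starved 4 h, then given serially diluted bile acids (100 to 6.25 μM) in complete medium for 24 h. MTT was added for 4 h at 37 °C. Formazan was dissolved in DMSO and absorbance read at 550 nm. Three independent experiments.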

[15] = organism: Danio rerio; experiment: Pro-angiogenic activity in Tg(fli:eGFP) zebrafish embryo assessed as sub-intestinal vein baskets extending towards ventral side at 12.5 uM after 72 hrs post fertilization by fluorescence microscopic analysis; type: functional, organism-based; method in brief: as §2
[16] = system: HUVEC; experiment: Decrease in MMP9 level in HUVEC at 12.5 uM after 24 hrs by ELISA; type: functional, cell-based; conditions: Homo sapiens; method in brief: as §4
[17] = organism: Danio rerio; experiment: Pro-angiogenic activity in Tg(fli:eGFP) zebrafish embryo assessed as increase in sprouting of sub-intestinal veins at 12.5 uM after 72 hrs post fertilization by fluorescence microscopic analysis; type: functional, organism-based; method in brief: as §2
[18] = organism: Danio rerio; experiment: Pro-angiogenic activity in Tg(fli:eGFP) zebrafish embryo at 6.25 uM after 72 hrs post fertilization by fluorescence microscopic analysis; type: functional, organism-based; method in brief: as §2
[19] = system: HUVEC; experiment: Increase in VEGFR1 m-RNA expression in HUVEC at 12.5 uM after 12 to 24 hrs by RT-qPCR analysis; type: functional, cell-based; conditions: Homo sapiens
Method in brief: (§5)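 HUVECs treated with 12.5 μM bile acid or DMSO for 12 and 24 h. Total RNA extracted and 1 μg reverse-transcribed. SYBR-green qPCR for VEGFR1/VEGFR2: 95 °C 10 min, then 40 cycles of 95 °C 5 s / 60 °C 30 s. ΔΔCT normalised to GAPDH and expressed as fold change over control; repeated twice.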

[20] = system: HUVEC; experiment: Increase in VEGFR2 m-RNA expression in HUVEC at 12.5 uM after 12 to 24 hrs by RT-qPCR analysis; type: functional, cell-based; conditions: Homo sapiens; method in brief: as §5
[21] = system: HUVEC; experiment: Induction of angiogenesis in HUVEC assessed as increase in tube formation at 12.5 uM after overnight incubation by inverted microscopic analysis; type: functional, cell-based; conditions: Homo sapiens; method in brief: as §1
[22] = system: HUVEC; experiment: Increase in wound healing in HUVEC at 12.5 uM after 18 to 24 hrs by phase contrast microscopic analysis; type: functional, cell-based; conditions: Homo sapiens
Method in brief: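 HUVECs grown to a confluent monolayer in 12-well plates and serum-deprived overnight. Scratched with a p200 tip, washed with DPBS, then given complete EBM-2 with 12.5 μM bile acid or DMSO vehicle. Imaged from a marked reference point at 0 h and after 18–24 h (phase contrast, 10×); percentage of migrated cells versus control. Triplicate; Dunnett's test.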

SMILES: O=c1cc(N2CCOCC2)oc2c(-c3ccccc3)cccc12
- Activity [1]: Active

SMILES: C[C@H](CCC(=O)O)[C@H]1CC[C@H]2[C@@H]3[C@H](O)C[C@@H]4C[C@H](O)CC[C@]4(C)[C@H]3CC[C@]12C [CHENODIOL]
- Activity [2]: Active
- Activity [3]: Active
- Activity [4]: 150%
- Activity [5]: Active
- Activity [6]: Active
- Activity [7]: Non-Toxic
- Activity [8]: inactive
- Activity [9]: Non-Toxic
- Activity [10]: Active
- Activity [11]: Active
- Activity [12]: Active
- Activity [13]: Dose-dependent effect
- Activity [14]: Non-Toxic
- Activity [15]: Active
- Activity [16]: Active
- Activity [17]: Active
- Activity [18]: Active
- Activity [19]: Active
- Activity [20]: Active
- Activity [21]: Active
- Activity [22]: Active
